Experimental data published in ChEMBL document CHEMBL1687794, “Phenotypic and biochemical comparison of the carbapenem-hydrolyzing activities of five plasmid-borne AmpC β-lactamases” (2010).
≈ marks a conversion by molar mass, not a printed value.

Key:
[1] = Activity of Beta-lactamase FOX-1
Outline: (§1)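 Enzyme source: AmpC genes cloned without native promoter under lacZ control, expressed in E. coli TOP10, purified (FOX-1 by two Q-Sepharose steps, bis-Tris pH 6.8 then Tris-HCl pH 9). Hydrolysis monitored spectrophotometrically at 30°C in 100 mM sodium phosphate pH 7.0 with cephaloridine, ertapenem, imipenem or meropenem. kcat from initial rates at saturating substrate ([S] = 100 × Km).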

[2] = Activity of Beta-lactamase ACC-1
Outline: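 ACC-1 cloned without its native promoter behind the lacZ promoter, expressed in E. coli TOP10 and purified. Ki, Km and kcat measured by UV spectrophotometry at 30°C in 100 mM sodium phosphate pH 7.0. Cephaloridine Km/kcat from initial rates by Eadie-Hofstee analysis. Imipenem Ki measured against cephaloridine reporter substrate; kcat from initial rates at [S] = 100 × Km.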

[3] = Activity of Beta-lactamase ACT-1; outline: as §1
[4] = Ratio of Kcat to Km for Beta-lactamase FOX-1
Outline: (§2)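 Purified TOP10-expressed AmpC enzymes, assayed spectrophotometrically at 30°C, 100 mM sodium phosphate pH 7.0. Cephaloridine Km and kcat from initial rates via Eadie-Hofstee linearization. For imipenem, Ki replaced Km, measured against cephaloridine as reporter substrate. kcat from initial rates at saturating substrate ([S] = 100 × Km) using undiluted enzyme extract. Efficiency taken as kcat/Km.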

[5] = Activity of Beta-lactamase CMY-2; outline: as §1
[6] = Ratio of Kcat to Km for Beta-lactamase ACC-1; outline: as §2
[7] = Ratio of Kcat to Km for Beta-lactamase DHA-1; outline: as §2
[8] = Activity of Beta-lactamase DHA-1; outline: as §1
[9] = Activity of Beta-lactamase AmpC-B2; outline: as §1
[10] = Ratio of Kcat to Km for Beta-lactamase AmpC-B2; outline: as §2
[11] = Ratio of Kcat to Km for Beta-lactamase ACT-1; outline: as §2
[12] = Ratio of Kcat to Km for Beta-lactamase CMY-2; outline: as §2
[13] = test system: Escherichia coli; assay: Antimicrobial activity against Escherichia coli TOP10 transformed with Escherichia coli DH10B plasmid carrying DHA-1 by agar dilution method; assay type: functional
Outline: (§3)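 Agar dilution MICs on Mueller-Hinton agar, 10^4 CFU per spot, read by CLSI guidelines. Strains are wild-type E. coli TOP10, with or without a cloned ampC gene (native promoter removed, lacZ promoter-driven). Antibiotics tested: cefoxitin, cefuroxime, cefotaxime, ceftazidime, cefepime, imipenem, ertapenem, meropenem.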

[14] = test system: Escherichia coli; assay: Antimicrobial activity against OmpC/OmpF porin deficient Escherichia coli HB4 transformed with Escherichia coli EC-6 plasmid carrying AmpC-B2 by agar dilution method; assay type: functional
Outline: (§4)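 Agar dilution on Mueller-Hinton agar, inoculum 10^4 CFU per spot, interpreted per CLSI. Host is E. coli HB4, which lacks OmpC and OmpF, with or without a cloned ampC gene under the lacZ promoter. Panel: cefoxitin, cefuroxime, cefotaxime, ceftazidime, cefepime, imipenem, ertapenem, meropenem.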

[15] = test system: Escherichia coli; assay: Antimicrobial activity against OmpC/OmpF porin deficient Escherichia coli HB4 transformed with Escherichia coli pGLK-1 plasmid carrying FOX-1 by agar dilution method; assay type: functional; outline: as §4
[16] = test system: Escherichia coli; assay: Antimicrobial activity against Escherichia coli TOP10 by agar dilution method
[17] = test system: Escherichia coli; assay: Antimicrobial activity against Escherichia coli TOP10 transformed with Escherichia coli ECB-1 plasmid carrying ACC-1 by agar dilution method; assay type: functional; outline: as §3
[18] = test system: Escherichia coli; assay: Antimicrobial activity against Escherichia coli TOP10 transformed with Enterobacter asburiae CIP 105006 plasmid carrying ACT-1 by agar dilution method; assay type: functional; outline: as §3
[19] = test system: Escherichia coli; assay: Antimicrobial activity against Escherichia coli TOP10 transformed with Escherichia coli EC-6 plasmid carrying AmpC-B2 by agar dilution method; assay type: functional; outline: as §3
[20] = test system: Escherichia coli; assay: Antimicrobial activity against Escherichia coli TOP10 transformed with Escherichia coli ECB2 plasmid carrying CMY-2 by agar dilution method; assay type: functional; outline: as §3
[21] = test system: Escherichia coli; assay: Antimicrobial activity against OmpC/OmpF porin deficient Escherichia coli HB4 transformed with Enterobacter asburiae CIP 105006 plasmid carrying ACT-1 by agar dilution method; assay type: functional; outline: as §4
[22] = test system: Escherichia coli; assay: Antimicrobial activity against OmpC/OmpF porin deficient Escherichia coli HB4 transformed with Escherichia coli DH10B plasmid carrying DHA-1 by agar dilution method; assay type: functional; outline: as §4
[23] = test system: Escherichia coli; assay: Antimicrobial activity against OmpC/OmpF porin deficient Escherichia coli HB4 by agar dilution method; assay type: functional; outline: as §4
[24] = test system: Escherichia coli; assay: Antimicrobial activity against OmpC/OmpF porin deficient Escherichia coli HB4 transformed with Escherichia coli ECB-1 plasmid carrying ACC-1 by agar dilution method; assay type: functional; outline: as §4
[25] = test system: Escherichia coli; assay: Antimicrobial activity against Escherichia coli TOP10 transformed with Escherichia coli pGLK-1 plasmid carrying FOX-1 by agar dilution method; assay type: functional; outline: as §3
[26] = test system: Escherichia coli; assay: Antimicrobial activity against OmpC/OmpF porin deficient Escherichia coli HB4 transformed with Escherichia coli ECB2 plasmid carrying CMY-2 by agar dilution method; assay type: functional; outline: as §4

SMILES | MIC [13] | MIC [14] | MIC [15] | MIC [16] | MIC [17] | MIC [18] | MIC [19] | MIC [20] | MIC [21] | MIC [22] | MIC [23] | MIC [24] | MIC [25] | MIC [26] | also measured
O=C(Cc1cccs1)N[C@@H]1C(=O)N2C(C(=O)[O-])=C(C[n+]3ccccc3)CS[C@H]12 | – | – | – | – | – | – | – | – | – | – | – | – | – | – | Km [1]: 630 µM; kcat [1]: 228 s⁻¹; Km [2]: 420 µM; kcat [2]: 140 s⁻¹; Km [3]: 420 µM; kcat [3]: 481 s⁻¹; kcat/Km [4]: 360000 M⁻¹ s⁻¹; Km [5]: 125 µM; kcat [5]: 412 s⁻¹; kcat/Km [6]: 330000 M⁻¹ s⁻¹; kcat/Km [7]: 595000 M⁻¹ s⁻¹; Km [8]: 330 µM; kcat [8]: 196 s⁻¹; Km [9]: 950 µM; kcat [9]: 240 s⁻¹; kcat/Km [10]: 250000 M⁻¹ s⁻¹; kcat/Km [11]: 1.14e+06 M⁻¹ s⁻¹; kcat/Km [12]: 3.3e+06 M⁻¹ s⁻¹
CO/N=C(\C(=O)N[C@@H]1C(=O)N2C(C(=O)[O-])=C(C[N+]3(C)CCCC3)CS[C@H]12)c1csc(N)n1 [CEFEPIME] | 0.064 µg/mL (≈ 0.133 µM) | 1 µg/mL (≈ 2.08 µM) | 8 µg/mL (≈ 16.6 µM) | 0.06 µg/mL (≈ 0.125 µM) | 0.125 µg/mL (≈ 0.26 µM) | 0.25 µg/mL (≈ 0.52 µM) | 0.06 µg/mL (≈ 0.125 µM) | 1 µg/mL (≈ 2.08 µM) | 4 µg/mL (≈ 8.32 µM) | 2 µg/mL (≈ 4.16 µM) | 1 µg/mL (≈ 2.08 µM) | 4 µg/mL (≈ 8.32 µM) | – | – | –
CO/N=C(\C(=O)N[C@@H]1C(=O)N2C(C(=O)O)=C(COC(C)=O)CS[C@H]12)c1csc(N)n1 [CEFOTAXIME] | 8 µg/mL (≈ 17.6 µM) | 4 µg/mL (≈ 8.78 µM) | 32 µg/mL (≈ 70.3 µM) | 0.06 µg/mL (≈ 0.132 µM) | 1 µg/mL (≈ 2.2 µM) | 64 µg/mL (≈ 141 µM) | 0.5 µg/mL (≈ 1.1 µM) | 128 µg/mL (≈ 281 µM) | 64 µg/mL (≈ 141 µM) | 128 µg/mL (≈ 281 µM) | 4 µg/mL (≈ 8.78 µM) | 4 µg/mL (≈ 8.78 µM) | 16 µg/mL (≈ 35.1 µM) | 256 µg/mL (≈ 562 µM) | –
CO[C@@]1(NC(=O)Cc2cccs2)C(=O)N2C(C(=O)O)=C(COC(N)=O)CS[C@@H]21 [CEFOXITIN] | 32 µg/mL (≈ 74.9 µM) | 512 µg/mL (≈ 1200 µM) | > 512 µg/mL | 2 µg/mL (≈ 4.68 µM) | 2 µg/mL (≈ 4.68 µM) | 512 µg/mL (≈ 1200 µM) | 128 µg/mL (≈ 299 µM) | 128 µg/mL (≈ 299 µM) | > 512 µg/mL | > 512 µg/mL | 256 µg/mL (≈ 599 µM) | 256 µg/mL (≈ 599 µM) | 512 µg/mL (≈ 1200 µM) | > 512 µg/mL | –
CC(C)(O/N=C(\C(=O)N[C@@H]1C(=O)N2C(C(=O)[O-])=C(C[n+]3ccccc3)CS[C@H]12)c1csc(N)n1)C(=O)O [CEFTAZIDIME] | 64 µg/mL (≈ 117 µM) | 8 µg/mL (≈ 14.6 µM) | 512 µg/mL (≈ 937 µM) | 0.06 µg/mL (≈ 0.11 µM) | 8 µg/mL (≈ 14.6 µM) | 128 µg/mL (≈ 234 µM) | 1 µg/mL (≈ 1.83 µM) | 256 µg/mL (≈ 468 µM) | > 512 µg/mL | 256 µg/mL (≈ 468 µM) | 4 µg/mL (≈ 7.32 µM) | 16 µg/mL (≈ 29.3 µM) | 64 µg/mL (≈ 117 µM) | > 512 µg/mL | –
CO/N=C(\C(=O)N[C@@H]1C(=O)N2C(C(=O)O)=C(COC(N)=O)CS[C@H]12)c1ccco1 [CEFUROXIME] | 128 µg/mL (≈ 302 µM) | 512 µg/mL (≈ 1210 µM) | > 512 µg/mL | 1 µg/mL (≈ 2.36 µM) | 1 µg/mL (≈ 2.36 µM) | 512 µg/mL (≈ 1210 µM) | 128 µg/mL (≈ 302 µM) | 128 µg/mL (≈ 302 µM) | > 512 µg/mL | > 512 µg/mL | 32 µg/mL (≈ 75.4 µM) | 128 µg/mL (≈ 302 µM) | 256 µg/mL (≈ 603 µM) | > 512 µg/mL | –
C[C@@H](O)[C@H]1C(=O)N2C(C(=O)O)=C(S[C@@H]3CN[C@H](C(=O)Nc4cccc(C(=O)O)c4)C3)[C@H](C)[C@H]12 [ERTAPENEM] | 0.012 µg/mL (≈ 0.0252 µM) | 2 µg/mL (≈ 4.21 µM) | 4 µg/mL (≈ 8.41 µM) | 0.006 µg/mL (≈ 0.0126 µM) | 0.006 µg/mL (≈ 0.0126 µM) | 0.016 µg/mL (≈ 0.0336 µM) | 0.064 µg/mL (≈ 0.135 µM) | 0.064 µg/mL (≈ 0.135 µM) | 256 µg/mL (≈ 538 µM) | 16 µg/mL (≈ 33.6 µM) | 1 µg/mL (≈ 2.1 µM) | 2 µg/mL (≈ 4.21 µM) | 0.032 µg/mL (≈ 0.0673 µM) | 256 µg/mL (≈ 538 µM) | –
C[C@@H](O)[C@H]1C(=O)N2C(C(=O)O)=C(SCCNC=N)C[C@H]12 [IMIPENEM ANHYDROUS] | – | 0.5 µg/mL (≈ 1.67 µM) | 0.5 µg/mL (≈ 1.67 µM) | – | – | – | 0.125 µg/mL (≈ 0.418 µM) | 0.5 µg/mL (≈ 1.67 µM) | 16 µg/mL (≈ 53.4 µM) | 2 µg/mL (≈ 6.68 µM) | – | 0.5 µg/mL (≈ 1.67 µM) | 0.25 µg/mL (≈ 0.835 µM) | 32 µg/mL (≈ 107 µM) | Km [1]: 35 µM; kcat [1]: 0.01 s⁻¹; kcat [2]: < 0.001 s⁻¹; Km [3]: 3 µM; kcat [3]: 0.02 s⁻¹; kcat/Km [4]: 300 M⁻¹ s⁻¹; Km [5]: 1 µM; kcat [5]: 0.04 s⁻¹; kcat [8]: < 0.001 s⁻¹; Km [9]: 35 µM; kcat [9]: 0.08 s⁻¹; kcat/Km [10]: 2000 M⁻¹ s⁻¹; kcat/Km [11]: 7000 M⁻¹ s⁻¹; kcat/Km [12]: 40000 M⁻¹ s⁻¹
C[C@@H](O)[C@H]1C(=O)N2C(C(=O)O)=C(S[C@@H]3CN[C@H](C(=O)N(C)C)C3)[C@H](C)[C@H]12 [MEROPENEM] | 0.032 µg/mL (≈ 0.0834 µM) | 0.032 µg/mL (≈ 0.0834 µM) | 0.75 µg/mL (≈ 1.96 µM) | 0.032 µg/mL (≈ 0.0834 µM) | 0.032 µg/mL (≈ 0.0834 µM) | 0.032 µg/mL (≈ 0.0834 µM) | 0.032 µg/mL (≈ 0.0834 µM) | 0.064 µg/mL (≈ 0.167 µM) | 4 µg/mL (≈ 10.4 µM) | 1 µg/mL (≈ 2.61 µM) | 0.032 µg/mL (≈ 0.0834 µM) | 0.5 µg/mL (≈ 1.3 µM) | 0.125 µg/mL (≈ 0.326 µM) | 8 µg/mL (≈ 20.9 µM) | –
